UPR CHOP act: apoptotic UPR (CHOP) activation; CHO-CHOP luciferase reporter, luminescence; percent of tunicamycin response over DMSO baseline; activation, % at 10 µM; 330,000 tested, 0.34% active;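 active = at 10 µM dose, activation of 40% or more, normalized to positive control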;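 note: 100% = tunicamycin at 10 µg/mL and 0% = DMSO alone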
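System: CHO CHOP reporter cells. Amount: 500 cells per well. Buffer or medium: F12 medium, 10% FBS. Compound dosing: one dose, 10 µM in 0.5% DMSO. Incubation: 6 h compound exposure at 37 °C after overnight seeding. Technique: Steady-Glo luciferase luminescence. Benchmarks: tunicamycin and DMSO controls.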
Granule exo inh: lytic granule exocytosis inhibition; TALL-104 LAMP-1 surface exposure, flow cytometry; cells stimulated with thapsigargin and PMA; inhibition, % at 10 µM; 360,000 tested, 0.66% active; AID 651702;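 active = inhibition above about 55%, limit read from the data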
Mdm2 MdmX PPI: disrupts the human Mdm2-MdmX interaction | O15151+Q00987 | SaOS-2 split-luciferase Mdm2/MdmX complementation, luminescence | inhibition, % at 8 µM | 330,000 tested, 3% active | AID 485346;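 active = inhibition of at least 50% at 8 µM in the primary screen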
ABHD5 PLIN5 PPI: ABHD5-PLIN5 protein interaction inhibition | Q00G26+Q8WTS1 | Split G. princeps luciferase complementation, luminescence, 4 h | inhibition, % at 4 µM | 360,000 tested, 0.78% active | AID 602281;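 active = inhibition above the mean inhibition across every tested compound plus 3 SD, cut at about 22% in these data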;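 note: 0% = DMSO only wells and the 100% control is not disclosed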
UPR XBP1 act: activators of adaptive arm of unfolded protein response (XBP1); AID 463104; 330,000 tested, 0.33% active; activation, % at 20 µM; CHO-XBP1 luciferase reporter, IRE1-XBP1 UPR activation, luminescence; percent of tunicamycin response, DMSO as zero;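 active = versus positive control, 20 µM dose yields 30% or more activation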;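 note: 100% = tunicamycin at 10 µg/mL and 0% = DMSO only wells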
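incubation = overnight seeding at 37 °C, 6 h compound treatment at 37 °C | assay system = CHO-XBP1 cells stably carrying IRE1-XBP1-driven luciferase reporter | input = 1000 cells per well | detection = luciferase luminescence | dosing = single point, 20 µM final compound, 1% DMSO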
Mdm2 MdmX conf: confirmation of human Mdm2/MdmX interaction inhibitors; Mdm2-MdmX binding, luminescent assay; inhibition, % at 8 µM; 10,000 tested, 55% active; shares compounds with Mdm2 MdmX PPI; in the data active = inhibition above about 40%
Full FLuc ctr: full-length luciferase inhibition in Mdm2/MdmX counter-screen; inhibition, % at 8 µM; SaOS-2 full-length luciferase counterscreen, luminescence; 6,200 tested, 77% active; AID 504607; shares compounds with Mdm2 MdmX PPI;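 active = mean inhibition at 8 µM reaching about 37%, which flags the compound as non-specific, limit read from the data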;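 note: p53-null SaOS-2 cells with luciferase driven by a doxycycline-inducible promoter; compound on cells about two nights before reading with doxycycline added after day one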
Starred values were filed as active, the others as inactive; . = not tested or not shown. The list is not random: actives were taken first. Their share in the collection is about 4%.

SMILES	UPR CHOP act	Granule exo inh	Mdm2 MdmX PPI	ABHD5 PLIN5 PPI	UPR XBP1 act	Mdm2 MdmX conf	others
COc1cc(NC2c3ccccc3C(=O)N2c2cc(C)ccn2)cc(OC)c1OC (centres undefined)	-1	1	0	7	-1	.
COc1ccc(C(=O)NC(C)c2ccccc2)cc1Br (centres undefined)	-2	0	0	-2	-5	.
CC(=O)c1cc(Cc2csc(C(C)=O)c2)cs1	1	2	1	-1	1	.
Cc1cccc(OCC(=O)NC(C)C(=O)N/N=C/c2c(OCc3ccccc3)ccc3ccccc23)c1 (centres undefined)	3	-1	76*	3	-2	36	Full FLuc ctr=69*
C=CCn1c(=NC(=O)c2sc3ccccc3c2Cl)sc2cc(S(N)(=O)=O)ccc21	5	21	68*	2	26	35
CCNc1oc(COc2cccc(C)c2)nc1C#N	6	-1	-22	0	1	.
CCOC(=O)C1CCN(Cc2ccccn2)CC1	-1	.	-21	.	-3	.
Cc1cc2oc(=O)cc(CN(C)Cc3ccccc3F)c2cc1Cl	6	28	-104	-7	7	.
CC(=O)c1cc2c(cc1NC(=O)c1ccc(Cl)cc1)OCCO2	4	-4	57*	-1	5	7
COc1ccc(-c2cc(C(=O)Nc3c(C)nn(Cc4ccccc4)c3C)no2)cc1	-1	-3	63*	0	1	20
O=C1/C(=C/c2ccc([N+](=O)[O-])cc2)C=C(c2ccccc2)N1c1ccc(O)cc1	16	2	61*	-3	13	58*	Full FLuc ctr=52*
COc1ccc(C(=O)c2ccc(Br)cc2)cc1	4	5	-1	-7	0	.
CC1=[N+](C)c2ccc3ccccc3c2C1(C)C	8	-6	86*	-15	11	69*	Full FLuc ctr=28
